Assay results as given in PubChem BioAssay.
Inconclusive results are not listed. Calls of active or inactive are those of the source.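 The calls were made as follows, unless noted: active = viability increase at or above a cutoff of the median across tested compounds plus 3 SD (cut at about 8.5% in these data, passing the limit was not always enough); inconclusive = some gains above the cutoff, reason not given; inactive = the rest.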

What was measured:
[1] = OD615 S. cerevisiae growth inhibition, permissive medium, pilot counter-assay, permissive growth control for S. cerevisiae lifespan shortening project (AID 705;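 active = growth inhibition above 25% in both replicates, a cutoff set 3 SD above the mean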); conditions: OD615, 24 h, at 10 µM, stronger effect = higher value
Procedure, shortened: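 System: S. cerevisiae with engineered DeaD lifespan system / Measured by: absorbance (optical density) at 615 nm / Read-out: reduction in yeast growth (OD615) / Times: 4 h cell pre-growth, 24 h exposure at 30 °C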

[2] = Restrictive medium S. cerevisiae growth inhibition, OD615, pilot screen of yeast lifespan reduction project, restrictive growth control (AID 706;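 active = growth inhibition above a set limit, 3 SD over mean compound inhibition, in both replicates, cut at about 43% in these data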;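 also: modified DeaD lifespan yeast strain shifted to restrictive glucose medium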); conditions: OD615, 48 h, at 10 µM, stronger effect = higher value
Procedure, shortened: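 System: Engineered S. cerevisiae DeaD strain | Buffer or medium: Glucose-based CSMM-D restrictive medium | Schedule: 4 h pre-incubation, 48 h exposure at 30 °C | Technique: Optical density at 615 nm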

[3] = viability gain of MRP-1-high H69AR cells under doxorubicin, pilot screen, MRP-1 activator project, CellTiter-Glo, duplicate (AID 807); conditions: H69AR viability with doxorubicin, CellTiter-Glo luminescence; at 10 µM; stronger effect = higher value;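 also: compound pretreatment 18-22 h then 72 h combined with doxorubicin; 0% = doxorubicin alone and 100% = vehicle without doxorubicin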
[4] = growth suppression of beta-catenin knockout HCT116, pilot screen, human colon tumor cells (AID 823;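 active = cell viability at or below a set limit in both duplicate runs, the limit being the all-compound median minus 4 SD, cut at about 23% in these data, passing the limit was not always enough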;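 also: 0% = wells killed by 20 µM Hyamine and 100% = untreated DMSO cell wells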); conditions: CellTiter-Glo, 60 h, at 10 µM, stronger effect = lower value
[5] = growth suppression of PTEN-deleted HCT116, pilot screen, cell-based, HCT116 clonal line, CellTiter-Glo (AID 824;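 active = viability at or below 27.92% in each of two runs, the all-compound median minus 4 SD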;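 also: 0% = 20 µM Hyamine control and 100% = vehicle cell control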); conditions: 60 h, at 10 µM, stronger effect = lower value
[6] = inhibitors of the yeast RAM network, pilot screen, dse1pr::URA3 reporter, 5-FOA selection (AID 869;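 active = inhibition over a set limit, the all-compound mean plus 3 SD, in both replicate runs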;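 also: 0% = DMSO wells with no growth and 100% = 10 µM 1-NA-PP1 with full growth; RAM network block rescues cells from 5-FOA so hits raise OD615 growth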); conditions: S. cerevisiae dse1pr::URA3 5-FOA growth, OD615, 2 d; at 10 µM; stronger effect = higher value; strain carries analog-sensitive mutant Cbk1 kinase
[7] = RAM signaling pathway blockade in yeast – S. cerevisiae, Pdr1DBD-CYC8 efflux-inhibited sensitized strain, primary screen (AID 1298;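 active = RAM network inhibition above 8.4% in each of two replicates, 3 SD over the compound average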;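 also: 0% = DMSO untreated cells without growth and 100% = 10 µM 1-NA-PP1 full growth; higher means more yeast growth rescued from 5-FOA killing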); conditions: S. cerevisiae cbk1-as DSE1-URA3 strain, 5-FOA growth OD615, 2 d; at 50 µM; stronger effect = higher value

CC(C)CC(=O)Nc1c2c(nn1-c1ccc(F)cc1)CSC2
inactive: growth inhibition [1] -13.9% | growth inhibition [2] -14.5% | viability increase [3] -1.7% | viability [4] 91.1% | viability [5] 90.9% | inhibition [6] 1.46% | RAM network inhibition [7] 5.43%

CCCCNc1cc(=O)n(C)c(=O)[nH]1
inactive: growth inhibition [1] -12.2% | growth inhibition [2] -4.46% | viability increase [3] -0.6% | viability [4] 104% | viability [5] 96.5% | inhibition [6] 1.55% | RAM network inhibition [7] 2.98%

Cn1c(=O)oc2cc(S(=O)(=O)N3CCCc4ccccc43)ccc21
inactive: growth inhibition [1] -5.55% | growth inhibition [2] -1.98% | viability increase [3] -5.94% | inhibition [6] 1.96% | RAM network inhibition [7] 3.9%
active: viability [4] 18.1% | viability [5] 23.5%

Cc1cccc(C)c1NC(=O)C1(NC(=O)c2cnccn2)CCCCC1
inactive: growth inhibition [1] -12.1% | growth inhibition [2] 0.045% | viability increase [3] -2.5% | viability [4] 98.4% | viability [5] 95.1% | inhibition [6] 1.21% | RAM network inhibition [7] 0.32%

CCNC(=O)CN(Cc1ccccc1)S(=O)(=O)c1ccccc1
inactive: growth inhibition [1] -5.21% | growth inhibition [2] 13.1% | viability increase [3] 0.61% | viability [4] 89.3% | viability [5] 104% | inhibition [6] 0.615% | RAM network inhibition [7] 1.94%

C=C(C)CC1N(c2cccc(OC)c2)C(=O)C2C(C(=O)O)C3C=CC21O3 (stereo unspecified)
inactive: growth inhibition [1] -5.17% | growth inhibition [2] 4.84% | viability increase [3] -1.04% | viability [4] 103% | viability [5] 95.3% | inhibition [6] -0.415% | RAM network inhibition [7] 5.36%

CC(C)CN(CC(C)C)c1nnc(N)s1
inactive: growth inhibition [1] 3.15% | growth inhibition [2] 2.1% | viability increase [3] 1.25% | viability [4] 103% | viability [5] 99.5% | inhibition [6] 0.56% | RAM network inhibition [7] 1.13%

O=C(O)C1C2C=CC3(CN(Cc4ccco4)C(=O)C13)O2 (stereo unspecified)
inactive: growth inhibition [1] -11.7% | growth inhibition [2] 4.86% | viability increase [3] -0.96% | viability [4] 112% | viability [5] 95.6% | inhibition [6] 0.815% | RAM network inhibition [7] -0.52%

COC(=O)c1ccccc1NC(=O)Cn1cc2c(n1)CCC(C)C2 (stereo unspecified)
inactive: growth inhibition [1] 0.34% | growth inhibition [2] -0.81% | viability increase [3] -0.23% | viability [4] 92.9% | viability [5] 87.9% | inhibition [6] 1.79% | RAM network inhibition [7] 3.66%

COCc1nc(-c2ccc(-c3ccc(OC)cc3)nc2OC)no1
inactive: growth inhibition [1] 11.9% | growth inhibition [2] 3.28% | viability increase [3] -0.98% | viability [4] 71% | viability [5] 72.2% | inhibition [6] 1% | RAM network inhibition [7] 2.1%

COc1ccc(C)cc1NC(=O)CSc1nnc(-c2ccc(C)cc2)o1
inactive: growth inhibition [1] -8.71% | growth inhibition [2] 30.3% | viability increase [3] 1.15% | viability [4] 91.9% | viability [5] 86.8% | inhibition [6] 2.09% | RAM network inhibition [7] 5.49%

COc1ccc(CCNC(=O)CSc2nnnn2-c2ccccc2)cc1
inactive: growth inhibition [1] 2.08% | growth inhibition [2] -9.2% | viability increase [3] -2.24% | viability [4] 94.7% | viability [5] 88.8% | inhibition [6] 1.33% | RAM network inhibition [7] 6.52%

Oc1[nH]c2ccccc2c1C=Nc1ccc2c(c1)OCO2
inactive: growth inhibition [1] -18.5% | growth inhibition [2] -9.39% | viability increase [3] -5.2% | viability [4] 75% | viability [5] 71.4% | inhibition [6] 1.74% | RAM network inhibition [7] 1.86%

COC(=O)/C=C(\C)NC(=O)c1cccs1
inactive: growth inhibition [1] -1.38% | growth inhibition [2] 4.05% | viability increase [3] 0.51% | viability [4] 101% | viability [5] 97.5% | inhibition [6] -0.705% | RAM network inhibition [7] 0.06%

COc1ccc(S(=O)(=O)NCCSc2ccc(C)cc2)cc1OC
inactive: growth inhibition [1] 1.08% | growth inhibition [2] 1.66% | viability increase [3] -2.26% | viability [4] 85.8% | viability [5] 86.1% | inhibition [6] 1.18% | RAM network inhibition [7] 2.65%

CCOC(=O)C(CCC#N)(CCC#N)C(=O)OCC
inactive: growth inhibition [1] -11.9% | growth inhibition [2] -5.42% | viability increase [3] -0.16% | viability [4] 95.9% | viability [5] 102% | inhibition [6] 0.445% | RAM network inhibition [7] 5.31%

COC(=O)C1=C(C)N(C)C(=O)NC1c1ccc(C)cc1 (stereo unspecified)
inactive: growth inhibition [1] 0.9% | growth inhibition [2] -13.4% | viability increase [3] 0.2% | viability [4] 105% | viability [5] 101% | inhibition [6] 2.69% | RAM network inhibition [7] -0.17%

Cn1c(=O)c2c(nc(NCc3ccccc3)n2C)n(C)c1=O
inactive: growth inhibition [1] -4.99% | growth inhibition [2] -2.69% | viability increase [3] -1.73% | viability [4] 99.6% | viability [5] 95.4% | inhibition [6] 0.45% | RAM network inhibition [7] 1.42%
